# Experimental data as given in PubChem BioAssay AID821 (SRMLSC, 2007).
# The source made the active and inactive calls.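 How the source made its calls: active means compounds whose fitted half-maximal concentration for reducing fibroblast viability is 100 µM or lower; inactive means the rest.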
# Experiment: LL 47 lung fibroblast growth inhibition, concentration-response, selectivity test for endothelial growth inhibitor program, cellular, luminescent ATP readout (AID 821);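 further: 100% = median of untreated cell-only wells and 0% = no luminescence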
# Settings: LL 47 lung fibroblast viability, ATP luminescence; at 20 µM (top of the series)
# Outline: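 System: LL 47 human lung fibroblast cells. Timing: overnight cell settling, then 72 h compound exposure at 37 °C. Measured by: CellTiter-Glo luminescence. Evaluation: percent viability relative to untreated wells, EC50 via 4-parameter fit.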
row,SMILES,viability
1,Nc1c(S(=O)(=O)c2ccccc2)c2nc3ccccc3nc2n1/N=C/c1cccc(O)c1,94.2% (inactive)
2,Clc1ccc(-c2nc(NCCN3CCOCC3)c3ccccc3n2)cc1,83.1% (inactive)
3,O=C(Nc1nnc(-c2ccc3c(c2)OCCO3)o1)c1ccc(Cc2ccccc2)cc1,97.9% (inactive)
4,Cc1ccc(N=Nc2c(C)[nH][nH]c2=O)c(C)c1,97.6% (inactive)
5,Cn1c(=O)c2cc(NCc3ccccc3)nnc2n(C)c1=O,100% (inactive)
6,Cc1ccc(-c2nc3cccnc3o2)cc1NC(=O)COc1ccc(C(C)(C)C)cc1,99.4% (inactive)
7,O=C(CN1CCN(S(=O)(=O)c2ccc(F)cc2)CC1)Nc1ccc2c(c1)OCO2,104% (inactive)
8,COC(=O)/C(=C\Nc1ccc(Cl)cc1Cl)NC(=O)c1ccc(Cl)cc1Cl,96% (inactive)
9,Cc1sc2nc(SCC(=O)NCc3ccco3)n(Cc3ccccc3)c(=O)c2c1C,98.4% (inactive)
10,CCN1CCN(c2ncc(C(=O)Nc3cc(Cl)c(OC)cc3OC)c3ccccc23)CC1,103% (inactive)
11,CCOc1cc(N2CCOCC2)c(OCC)cc1NC(=O)COc1ncnc2ccc(Br)cc12,100% (inactive)
12,C=CCN1C(=Nc2cccnc2)SCC1(O)c1ccc(C)cc1 (stereo not drawn),86.4% (inactive)
13,Cc1ccc(-n2c(SCC(=O)Nc3ccc4c(c3)OCO4)nnc2-c2ccccn2)cc1,103% (inactive)
14,COc1ccc2nc3oc(C(=O)N4CCN(c5ccccc5F)CC4)cc3cc2c1,108% (inactive)
15,O=C(Cc1sc(-c2ccccc2Cl)nc1-c1ccccc1)Nc1ccccc1,99.7% (inactive)
16,O=C(Nc1ccccc1)c1cccc(-c2nnc(-c3ccccc3)o2)c1,102% (inactive)
17,Cc1ccc(C)c(N2CCN(CCCNC(=O)Cn3cc4c(n3)CCCCC4)CC2)c1,83.3% (inactive)
18,COCCn1c(C)cc(C(=O)CSc2nc3ccccc3o2)c1C,129% (inactive)
19,Cc1nn(Cc2ccc(Cl)c(Cl)c2)c(C)c1NC(=O)c1cc(-c2ccc3c(c2)OCO3)on1,94.2% (inactive)
20,Cc1cc(C)n(-c2nc(Nc3ccccc3C)nc(-n3nc(C)cc3C)n2)n1,97.1% (inactive)
21,O=C(COc1ccc(Cl)cc1)Nc1ccccc1C(=O)NCc1ccco1,82.7% (inactive)
22,Cn1c(CNc2cccc(Cl)c2)nnc1SCC(=O)OC1CCCCC1,86.7% (inactive)
23,CCn1c(=N)n(CC(=O)C23CC4CC(CC(C4)C2)C3)c2ccccc21,86% (inactive)
24,COCCn1c(SCC(=O)Nc2ccc(NC(=O)c3ccco3)c(OC)c2)nc2ccccc2c1=O,99.1% (inactive)

row,SMILES,viability
1,O=C(Nc1ccc(Cl)c(Cl)c1)C1=Cc2ccccc2OC1,99.6% (inactive)
2,CCOC(=O)c1c(C)[nH]c(C(=O)OC/C(O)=C(\C#N)c2nc3ccccc3[nH]2)c1C,113% (inactive)
3,COc1ccccc1NC(=O)C1C2C=CC(O2)C1C(=O)O (stereo not drawn),100% (inactive)
4,Cc1ccc(NC(=O)C(C)N2C(=O)c3ccccc3C2=O)cc1 (stereo not drawn),107% (inactive)
5,Cc1cc(Cl)ccc1OCCCC(N)=O,95% (inactive)
6,CCCCCCn1c(N2CCN(c3ccccc3)CC2)nc2c1c(=O)n(C)c(=O)n2C,101% (inactive)
7,Cc1nn(C)c(C)c1NC(=O)CSc1nc(C2CC2)nc2c1cnn2-c1ccccc1,108% (inactive)
8,CC1(C)Nc2ccc(O)cc2-c2c1ssc2=S,92.1% (inactive)
9,N#C/C(=C/c1ccc(N2CCCCCC2)o1)c1ccc(Cl)cc1,100% (inactive)
10,CN1C(=O)C(O)(CC(=O)c2cccc(-n3cccc3)c2)c2ccccc21 (stereo not drawn),93.7% (inactive)
11,Cn1nnc(NC(=O)CSc2ccc(Cl)cc2)n1,125% (inactive)
12,COc1ccc2[nH]c(=O)c(CN(C3CCCCC3)C(c3nnnn3Cc3ccco3)C(C)C)cc2c1 (stereo not drawn),83.2% (inactive)
13,Clc1ccc(Cn2cc(/C=N/n3cnnc3)c3ccccc32)c(Cl)c1,99% (inactive)
14,Nc1nc(-c2ccccc2)cc(-c2ccccc2O)n1,104% (inactive)
15,CCCCCCn1c(O)c(C=NC2CCCCC2N)c(=O)[nH]c1=O (stereo not drawn),113% (inactive)
16,CCOc1ccc(NC(=S)Nc2ccc(C)c([N+](=O)[O-])c2)cc1,121% (inactive)
17,COc1cc(/C=c2\s/c(=C(/C#N)C(=O)N3CCCC3)n(-c3ccccc3)c2=O)ccc1O,104% (inactive)
18,CCOC(=O)c1sc(NC(=O)CSc2nnnn2-c2ccc(C)c(C)c2)nc1C,83.3% (inactive)
19,Cc1cc(C)n(-c2nc(NCCCO)c3c4c(sc3n2)CCCC4)n1,88.8% (inactive)
20,COC(=O)c1ccccc1NC(=O)c1cc(-c2cccs2)on1,90.8% (inactive)
21,CC(C)(C)C1CC=C2C(C#N)=C(N)C(C#N)(C#N)C(c3cccs3)C2C1 (stereo not drawn),94.4% (inactive)
22,Cn1c(NC(=O)c2cccc(Cn3cc(Cl)cn3)c2)nc2ccccc21,103% (inactive)
23,N/C(Cc1ccc(Cl)cc1)=N\OC(=O)c1ccc2ccccc2c1,91.6% (inactive)
24,Cc1ccc(/C=C/C(=O)c2ccccc2)cc1,85.6% (inactive)

row,SMILES,viability
1,Cc1cc(NCCCN2CCOCC2)n2ncc(-c3ccc(Cl)cc3)c2n1,84.9% (inactive)
2,O=c1/c(=C/c2ccco2)sc2n1CN(c1cccc(Br)c1)CN=2,106% (inactive)
3,CSc1nc2c(cnn2-c2ccc(C)c(C)c2)c(=O)[nH]1,93.2% (inactive)
4,COc1ccccc1C1CC(c2c(-c3ccccc3)c3cc(Cl)ccc3[nH]c2=O)=NN1S(C)(=O)=O (stereo not drawn),83.6% (inactive)
5,COc1ccc(OC)c(-n2nnnc2SCC(=O)Nc2ccc3c(c2)OCCO3)c1,103% (inactive)
6,O=C(CCC1CCCC1)c1c(O)c2ccccc2oc1=O,93.9% (inactive)
7,Cc1oc(-c2ccccc2F)nc1CN1CCC(C(=O)NCCC2=CCCCC2)CC1,83.4% (inactive)
8,Cc1cccc(-c2nc(CN3CCCC(C(=O)NC4CCC(C)CC4)C3)c(C)o2)c1 (stereo not drawn),85.4% (inactive)
9,Cc1cccc(N2CCN(C(=O)c3ccc4nc(-c5ccco5)c(-c5ccco5)nc4c3)CC2C)c1 (stereo not drawn),105% (inactive)
10,Cc1ccc(C(=O)Nc2ncc(Cc3ccc(F)cc3)s2)o1,117% (inactive)
11,CCn1nc(C(=O)NC2=NCCS2)c2ccccc2c1=O,103% (inactive)
12,Cc1cc(C)c2c(c1)SC1=NC(c3ccccc3)(C(F)(F)F)NC(=O)N12 (stereo not drawn),102% (inactive)
13,O=C(CC1CCCCC1)c1c(O)c2ccccc2oc1=O,88.5% (inactive)
14,CC[n+]1cc(-c2ccccc2)nc(N2CCOCC2)n1,99.9% (inactive)
15,CCOc1ccc2nc(NC(=O)CN3CCC(n4nnc5cc(F)ccc54)CC3)sc2c1,82.7% (inactive)
16,CC1(C)CC(=O)c2cc(C(=O)NCc3ccco3)c(=O)n(-c3ccc(Cl)cc3)c2C1,105% (inactive)
17,Cc1nc2cc(N3CCCCC3)c(NC(=O)c3cccnc3)cc2c(=O)n1Cc1ccccc1,91.8% (inactive)
18,Cc1cccc(-c2nc(CN3CCCC(C(=O)NC4CCCCCC4)C3)c(C)o2)c1 (stereo not drawn),90.9% (inactive)
19,COc1ccc(CCn2c(=S)[nH]c3cc(C(=O)NCc4ccco4)ccc3c2=O)cc1OC,108% (inactive)
20,COc1ccc(NC(=O)CSc2nnc(-c3cccs3)n2-c2ccccc2)cc1,105% (inactive)
21,CCCCC(=O)Nc1ccc(C(=O)Nc2ccc(S(=O)(=O)N3CCCC3)cc2)cc1,104% (inactive)
22,CC12CCC(=O)C=C1CCC1C2CCC2(C)C(O)CCC12 (stereo not drawn),95.3% (inactive)
23,COc1ccc2nc(NC(=O)CSC3=NCCS3)sc2c1,110% (inactive)
24,CCCCCCn1c(SCC(=O)c2c(N)n(C)c(=O)n(C)c2=O)nc2ccccc21,98.8% (inactive)

row,SMILES,viability
1,Cc1cc(Cl)ccc1N=c1ssnc1Cl,104% (inactive)
2,Cc1ccc2c(c1)c1cccc3c1n2CCN3CCC(N)=O,89% (inactive)
3,CCCOC(=O)c1ccc(Oc2cn[nH]c2-c2ccc(OC)cc2O)cc1,86.6% (inactive)
4,CCOc1ccc(-c2n[nH]c(C)c2Oc2ccc(OC)cc2)c(O)c1,93.9% (inactive)
5,O=[N+]([O-])c1cccnc1N1CCC(c2cc(-c3cccc(C(F)(F)F)c3)n[nH]2)CC1,102% (inactive)
6,COc1ccccc1NC(=O)CC1C(=O)NCCN1C(=O)Nc1ccc(Cl)c(Cl)c1 (stereo not drawn),82.4% (inactive)
7,CCCOc1ccc(-c2nc(C#N)c(NCCCn3ccnc3)o2)cc1,90.9% (inactive)
8,CCCc1ccc(-c2cc(NC(=O)CSc3n[nH]c(N)n3)n(-c3ccccc3)n2)cc1,100% (inactive)
9,OC(COc1ccc(Cl)c2ccccc12)CN1CCN(c2ccccn2)CC1 (stereo not drawn),109% (inactive)
10,CCOC(=O)c1ccc(NC(=O)c2c(C)[nH]c(C(=O)OCC)c2C)cc1,103% (inactive)
11,COc1cc2c(C(=O)NCc3ccc4c(c3)OCO4)cn(CC(C)C)c(=O)c2cc1OC,106% (inactive)
12,CC(C)c1ccc(C2C3CSCC=C3C(C#N)=C(N)C2(C#N)C#N)cc1 (stereo not drawn),88.4% (inactive)
13,Cc1ccc(C)c(C(C)NC(=O)C2C3CCC(O3)C2C(=O)O)c1 (stereo not drawn),94.5% (inactive)
14,O=C(CSc1ccc2c(c1)OCCO2)Nc1ccc(Cl)cn1,94.9% (inactive)
15,CCCSc1nc2c(cnn2-c2ccc(C)cc2)c(=O)[nH]1,93.1% (inactive)
16,Cc1cccc(C)c1N1CCN(c2ccc3nnc(C(F)(F)F)n3n2)CC1,81.7% (inactive)
17,COc1cc2cc(C(c3nnnn3C3CCCC3)N3CCc4ccccc43)c(=O)[nH]c2cc1OC (stereo not drawn),92.9% (inactive)
18,CC(=O)Oc1ccc(N(C(C)=O)S(=O)(=O)c2cccs2)c2ccccc12,95.7% (inactive)
19,OC(C#Cc1ccccn1)c1cccs1 (stereo not drawn),98.2% (inactive)
20,Cc1ccc(-c2nnc(N3CCN(C(=O)CSc4ncn[nH]4)CC3)c3ccccc23)cc1,102% (inactive)
21,COc1cccc(-c2cc(C(=O)Nc3cc(C)n(Cc4ccc(Cl)cc4)n3)no2)c1,92% (inactive)
